A selection: hits, their analogues and other compounds. The true share with any hit is near 2.6%.
esBAF inh: SWI/SNF esBAF complex inhibition; mouse ES cells, Bmi1-luciferase knock-in reporter, 24 h; 100% = twice the neutral-well signal; reporter increase, % at 12.5 µM; hit rate 2% among 350,000; AID 602393; in the data active = activation above about 40%;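 note: a rise in the Bmi1 reporter signal indicates esBAF inhibition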
SMARCA2 activ: SMARCA2 function activation, primary screen; hit rate 1% among 370,000; AID 652017; MG213 cells, MMTV-luciferase reporter, dexamethasone, overnight; activation, % at 9.1 µM; in the data active = activation above about 7.8%
ASAP1 inh: inhibitors of human ASAP1 ArfGAP activity; hit rate 0.19% among 360,000; ASAP1-stimulated ARF1 GTP hydrolysis, GDP FP detection; Q9ULH1; inhibition, % at 16.5 µM; in the data active = inhibition above about 25%
Target sequence (Q9ULH1 325-724 limits assumed): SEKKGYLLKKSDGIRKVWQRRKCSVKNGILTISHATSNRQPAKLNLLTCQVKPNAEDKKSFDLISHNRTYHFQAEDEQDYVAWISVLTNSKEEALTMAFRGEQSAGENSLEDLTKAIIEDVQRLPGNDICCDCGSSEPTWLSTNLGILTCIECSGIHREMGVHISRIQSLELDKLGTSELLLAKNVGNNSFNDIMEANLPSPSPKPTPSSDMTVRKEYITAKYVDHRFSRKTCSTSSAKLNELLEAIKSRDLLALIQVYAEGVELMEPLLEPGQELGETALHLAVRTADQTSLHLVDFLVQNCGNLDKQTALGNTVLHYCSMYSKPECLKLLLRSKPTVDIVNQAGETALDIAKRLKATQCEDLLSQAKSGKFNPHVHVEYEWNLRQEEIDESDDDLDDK
ARFGAP1 inhibitor: inhibitors of rat ARFGAP1. Q62848. Arfgap1-stimulated ARF1 GTP hydrolysis, GDP FP detection. inhibition, % at 16.5 µM. hit rate 0.26% among 360,000. AID 651572;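 active = inhibition above a per-plate limit, mean inhibition of low control wells plus 3 SD, cut at about 25% in these data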
Target sequence (Q62848 1-136 limits assumed): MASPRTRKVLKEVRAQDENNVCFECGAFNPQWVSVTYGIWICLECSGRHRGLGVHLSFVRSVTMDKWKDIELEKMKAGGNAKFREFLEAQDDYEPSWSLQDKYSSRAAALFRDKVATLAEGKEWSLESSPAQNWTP
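Material – truncated rat Arfgap1 GAP domain · Buffer or medium – HEPES-based buffer, pH 7.5 · Reagent – human ARF1(Δ1-17)-GTP substrate · Dosing – 16.5 µM single point, 1.26% DMSO · Schedule – GTP hydrolysis reaction 2 h at 25 °C · Technique – GDP detection by fluorescence polarization · Benchmarks – No-Arfgap1 wells (100%) versus DMSO full-reaction wells (0%) · Repeats – single replicate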
ASAP1 inh confirm: confirmation of human ASAP1 inhibitors; shares compounds with ASAP1 inh; ASAP1-stimulated Arf1 GTPase, GDP fluorescence polarization; inhibition, % at 16.5 µM; hit rate 37% among 620;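 active = mean inhibition over triplicates exceeds the hit threshold derived for the earlier primary screening run, cut at about 25% in these data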
Numbers stand for hits; – = inactive; · = no result shown.

SMILES	esBAF inh	SMARCA2 activ	ASAP1 inh	ARFGAP1 inhibitor	ASAP1 inh confirm
O=C(COc1ccccc1Br)c1ccc(O)cc1O	–	–	–	–	·
C[C@@H]1CN([C@H](C)CO)C(=O)c2cc(NC(=O)CCC(F)(F)F)ccc2O[C@@H]1CN(C)Cc1ccc(Cl)c(Cl)c1	–	·	·	·	·
CC1=CC2=NC(=O)/C(=C\c3ccc(-c4ccc(Cl)cc4)o3)C(=N)N2O1	·	–	29.8	–	87.4
COc1ccc(NC(=O)c2ccc(-c3ccccc3C(F)(F)F)o2)cc1	–	7.9	25.9	–	–
Cc1c(C(=O)Oc2ccc(-c3cnc4ccccc4n3)cc2)cccc1[N+](=O)[O-]	–	–	25.1	–	–
CC(C)C(=O)Nc1ccc(NC(=O)c2ccc([N+](=O)[O-])cc2Cl)cc1	–	–	–	–	·
O=C(Nc1cccc(Cl)c1)OCCOC(=O)Nc1cccc(Cl)c1	–	–	–	–	·
O=C(Cn1nc(-c2ccc3c(c2)OCCO3)ccc1=O)Nc1ccc(-n2cnnn2)cc1	·	–	35.7	–	36.4
O=C(Nc1ccc(Nc2ccncc2)cc1)c1ccc([N+](=O)[O-])cc1	–	–	–	–	·
[O-][n+]1c2ccccc2c2n1CCN=C2c1ccc(Cl)cc1	–	–	–	–	·
Cn1c(N)c(C(C[N+](=O)[O-])c2ccccc2Cl)c(=O)n(C)c1=O (stereo not drawn)	·	–	56.2	–	–
Brc1ccc(-c2nnc(-c3cccc(Br)c3)o2)cc1	·	–	–	–	·
COc1ccc(Cc2c(-c3cccc(Cl)c3)nc3ccc(Cl)cn23)c(C)c1	–	–	–	–	·
C[C@H]1CN([C@@H](C)CO)S(=O)(=O)c2ccc(-c3cccnc3)cc2O[C@H]1CN(C)C(=O)CN(C)C	–	·	·	·	·
Cc1ccc(S(=O)(=O)N(C)C[C@@H]2Oc3ccc(N(C)C)cc3CC(=O)N([C@@H](C)CO)C[C@H]2C)cc1	–	·	·	·	·
CN(C(=O)CSc1nncn1C)C1CCCN(Cc2ccccc2F)C1 (stereo not drawn)	·	–	30.6	–	–
c1ccc(C2OCC3(CO2)COC(c2ccccc2)OC3)cc1 (stereo not drawn)	–	–	–	–	·
Cc1cc(/C=C2/C(=O)NN(c3ccccc3)C2=O)c(C)n1-c1ccc(O)cc1	·	–	–	–	·
COc1ccccc1CNc1nc(NCCOc2ccccc2)c2sccc2n1	–	–	25.0	–	–
C/C(=N\NS(=O)(=O)c1ccc(C)c([N+](=O)[O-])c1)c1cc2ccccc2o1	·	–	–	–	·
COC(=O)c1cccc(Nc2nc(-c3ccncc3)nc3ccccc23)c1	–	–	27.6	–	57.1
CNC(=O)C(=O)Nc1ccc2c(c1)N(S(=O)(=O)c1cccs1)CCC2	–	–	28.6	–	–
Cc1ccc(SCC(=O)NC2CC2)cc1	–	–	26.5	–	–
O=C(Nc1ccc(Cn2cccn2)cc1)c1ccc(COc2cccc(Br)c2)cc1	–	–	29.0	–	–
COc1ccccc1Oc1cc(F)nc(N)n1	–	–	25.8	–	–
SMILES	esBAF inh	SMARCA2 activ	ASAP1 inh	ARFGAP1 inhibitor	ASAP1 inh confirm
COc1cc(/C=C/c2nc(-c3ccccc3O)n[nH]2)cc(OC)c1OC	·	–	25.4	–	31.0
O=C(C[C@@H]1C[C@@H]2c3cc(NC(=O)C4CCC4)ccc3O[C@@H]2[C@@H](CO)O1)NCc1ccc2c(c1)OCO2	–	·	·	·	·
COc1ccc(NC(=O)C[C@H]2C(=O)N(c3ccc(Br)cc3)C[C@@H]2c2ccc(OC)cc2)cc1	–	–	–	–	·
CC(C)=CCn1c2ccc(NC(=O)Nc3cccnc3)cc2c(=O)n1C	–	–	24.8	–	–
O=C(COC(=O)C1CC(=O)N(Cc2ccco2)C1)c1ccc(OC(=O)c2ccco2)cc1 (stereo not drawn)	–	–	28.4	–	–
COc1ccc(/C=N/NC(=O)Cn2c(Cc3ccc(OC)c(OC)c3)nc3ccccc32)cc1OC	·	–	31.1	–	–
O=C(CNC(=O)c1ccccc1O)N/N=C/c1cc(Br)ccc1OC(=O)/C=C/c1ccco1	·	–	26.0	–	–
COc1ccc(/C=C2\Oc3cc(OC(=O)N4CCOCC4)ccc3C2=O)cc1	·	–	32.6	–	70.0
CC(C)c1ccc([C@@H]2O[C@H](CCc3ccccc3)Cc3[nH][nH]c(=O)c32)cc1	·	–	28.4	–	–
COc1ccc(Cl)cc1S(=O)(=O)NCc1cccnc1	–	–	25.6	–	–
COc1ccc(/C=C2\SC(=O)N(CC(=O)Nc3ccc(O)cc3)C2=O)cc1OC	–	–	–	–	·
COc1ccc([C@H]2CN(c3ccc(OC)cc3)C(=O)[C@@H]2CC(=O)Nc2ccccc2)cc1	–	–	28.1	–	–
C[C@H]1CN([C@@H](C)CO)C(=O)c2ccccc2-c2ccccc2CO[C@H]1CN(C)C(=O)c1ccc(F)cc1	–	·	·	·	·
Nc1nnc(SCC(=O)c2ccco2)s1	·	–	–	–	·
O=C(C1CCCN(Cc2ccccc2[N+](=O)[O-])C1)N1CCCC1 (stereo not drawn)	–	–	26.7	–	–
CCN1[C@@H]2Cn3c(ccc(-c4cccc(F)c4)c3=O)[C@H]1[C@@H](C(=O)N(C)C)[C@@H]2CO	–	·	·	·	·
Cc1csc2c(=O)sc(NC(=O)c3ccco3)nc12	·	–	–	–	·
C[C@H](CO)N1C[C@H](C)[C@@H](CN(C)C(=O)c2ccc3c(c2)OCO3)Oc2ncc(C#CCN(C)C)cc2C1=O	–	·	·	·	·
O=C(C[C@H]1CC[C@@H]2[C@H](COC[C@@H](O)CN2C(=O)c2ccncc2)O1)Nc1ccc(-c2ccccc2)cc1	–	·	·	·	·
O=C(Nc1ccc(OC(F)(F)F)cc1)N1CCN(c2ccnc3cc(Cl)ccc23)CC1	–	–	25.3	–	–
Oc1cccc(Nc2nc(-c3ccccc3)nc3ccccc23)c1	–	–	26.8	–	28.1
C=CCn1c(C)csc1=Nc1ccc(C(C)=O)cc1	·	–	–	–	·
CN1CCN(c2ccc(NC(=O)c3ccc(-c4cccc([N+](=O)[O-])c4)o3)cc2)CC1	·	–	31.4	–	106.2
CC1CCc2cccc3c2N1c1cc(C#N)c(C#N)cc1O3 (stereo not drawn)	–	–	27.2	–	–
CCCCn1cnc2cc(NCc3ccncc3)ccc21	–	–	–	–	·
Cc1ccc(NC2=C(N3CCOCC3)C(=O)c3ccccc3C2=O)cc1	–	–	36.2	–	–
CCNC(=O)C[C@H]1CC[C@@H](NS(=O)(=O)c2ccc(C)cc2)[C@@H](CO)O1	–	·	·	·	·
CO[C@H]1CN(C)C(=O)c2ccc(NC(C)=O)cc2OC[C@@H](C)N(C(=O)CN2CCOCC2)C[C@@H]1C	–	·	·	·	·
